The record followed here is ChEMBL document CHEMBL1938290, “Synthesis of 5-benzyl-2-phenylpyrazolo[1,5-a]pyrazin-4,6(5H,7H)-dione derivatives and discovery of an apoptosis inducer for H322 lung cancer cells” (Bioorg Med Chem Lett, 2012).

For data set [1], the system named is A549. Briefly: Cytotoxicity against human A549 cells expressing wild type p53 at 40 uM after 48 hrs by SRB assay. The format is functional, cell-based. An outline of the steps: (§1)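 A549 (p53 wild-type) lung cancer cells exposed to compound at 20 or 40 µM for 24 or 48 h respectively. Growth/viability then measured by SRB staining with a spectrophotometric read-out, expressed as % of untreated control.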
(In general: Sulforhodamine B stains cellular protein and so reports cell mass.)

Data set [2] relates to A549. Nature of the data set: Cytotoxicity against human A549 cells expressing wild type p53 at 20 uM after 24 hrs by SRB assay. The format is functional, cell-based. An outline of the steps:
as §1

Data set [3] deals with NCI-H322. Briefly: Cytotoxicity against human NCI-H322 cells expressing p53 mutant at 20 uM after 24 hrs by SRB assay. The format is functional, cell-based. An outline of the steps:
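H322 (p53-mutant) cells treated at 20 µM or left untreated for 24 h. Viability measured by SRB assay and given as % of untreated control. Mean ± SE, n = 3, significance P < 0.05 vs control.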

Data set [4] can be described thus: Solubility of the compound. The format is physicochemical.
Another data set concerns HUVEC. Nature of the data set: Cytotoxicity against HUVEC up to 40 uM by SRB assay. To be noted: human. The format is cell-based.
Data set [5] concerns NCI-H322. Nature of the data set: Induction of apoptosis in human NCI-H322 cells assessed as nuclear granulation at 10 to 40 uM after 24 hrs by Hoechst 33258 staining-based fluorescent microscopy. It is filed as functional, cell-based. An outline of the steps:
(§2)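 H322 cells cultured 24 h with compound or vehicle (0.1% DMSO), then stained with Hoechst 33258. Viewed by fluorescence microscopy at 400×, scoring condensed chromatin and nuclear granulation (blue fluorescence). Apoptotic cell ratio expressed vs control as mean ± SE, n = 3.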

Data set [6] is described as follows: (§3) Cytotoxicity against human NCI-H322 cells expressing p53 mutant after 24 hrs by SRB assay. It is filed as functional, cell-based. To be noted: NCI-H322, 24 h. An outline of the steps: (§4)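 H322 cells exposed to 10, 20, 30 or 40 µM, alongside untreated control, for 24 h. SRB viability read by spectrophotometer. Mean ± SE, n = 3. IC50 taken from the dose–response at 24 h.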

Data set [7] has as its system NCI-H322. Described as §3. It is filed as functional, cell-based. An outline of the steps: as §4
The test system of data set [8] is NCI-H322. Briefly: Induction of apoptosis in human NCI-H322 cells assessed as chromatin condensation at 10 to 40 uM after 24 hrs by Hoechst 33258 staining-based fluorescent microscopy. The format is functional, cell-based. An outline of the steps:
as §2

The term IC50 denotes the midpoint of a concentration-inhibition curve. Read a low IC50 as higher potency.

Calls of active or inactive are those of the source. No cut-off for these calls is given here.

`O=C1Cn2nc(-c3ccc(Cl)cc3)cc2C(=O)N1CCc1ccccc1`: the outcome in the data set with A549 [1] and in the data set on A549 [2] was inactive.
Regarding `COc1ccc(-c2cc3n(n2)CC(=O)N(Cc2ccccc2)C3=O)cc1`, the outcome with A549 [1] and in the data set with A549 [2] was inactive. The outcome with NCI-H322 [3] was Active. The solubility result in [4] is recorded as “Insoluble”.
Turning to `O=C1Cn2nc(-c3ccccc3)cc2C(=O)N1CCc1ccccc1`, the result with A549 [1] and in the data set on A549 [2] was inactive.
Consider `O=C1Cn2nc(-c3ccccc3)cc2C(=O)N1Cc1ccccc1`, for which the result with A549 [1] and in the data set on A549 [2] was inactive.
On to `O=C1Cn2nc(-c3ccccc3)cc2C(=O)N1CCc1ccc(F)cc1`, for which the outcome with A549 [1] and in the data set with A549 [2] was inactive.
Consider `O=C1Cn2nc(-c3ccc(Cl)cc3)cc2C(=O)N1Cc1ccccc1`, for which the outcome with A549 [1] and in the data set with A549 [2] was inactive.
Consider `COc1ccc(-c2cc3n(n2)CC(=O)N(CCc2ccc(F)cc2)C3=O)cc1`, for which the outcome in the data set with A549 [1] and in the data set with A549 [2] was inactive.
As for `O=C1Cn2nc(-c3ccc(Cl)cc3)cc2C(=O)N1CCc1ccc(F)cc1`, the outcome in the data set with A549 [1] and in the data set with A549 [2] was inactive.
Consider `COc1cccc(CCN2C(=O)Cn3nc(-c4ccc(Cl)cc4)cc3C2=O)c1`, for which the outcome with A549 [1] and with A549 [2] was inactive.
For `COc1cccc(CCN2C(=O)Cn3nc(-c4ccccc4)cc3C2=O)c1`, the outcome in the data set with A549 [1] and in the data set on A549 [2] was inactive.
As for `COc1ccc(-c2cc3n(n2)CC(=O)N(CCc2cccc(OC)c2)C3=O)cc1`, the outcome with A549 [1] and in the data set with A549 [2] was inactive.
As to `COc1ccc(-c2cc3n(n2)CC(=O)N(CCc2ccccc2)C3=O)cc1`, the Activity entry in the data set with HUVEC is “Non-toxic”; in the data set with NCI-H322 [7], “Dose-dependent effect”. The outcome in the data set on NCI-H322 [5] and in the data set on NCI-H322 [8] was Active. In data set [6], this compound returned an IC50 of 28.5 µM. The result with A549 [1] and in the data set on A549 [2] was inactive.
